Results filed as inconclusive are left out.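 How the source made its calls, unless noted: active means RAM network inhibition above 8.4% in each of two replicates, 3 SD over the compound average; inconclusive means above 8.4% inhibition in only one replicate; inactive means 8.4% inhibition or less in each replicate.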
What was measured:
[1] = S. cerevisiae growth inhibition in permissive medium (OD615), pilot counter-assay for S. cerevisiae lifespan shortening project, permissive growth control (AID 705;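 active means growth inhibition above 25% in both replicates, a cutoff set 3 SD above the mean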); conditions: OD615, 24 h, at 10 µM, stronger effect = higher value
In short: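 System: S. cerevisiae with engineered DeaD lifespan system / Measured by: absorbance (optical density) at 615 nm / Read-out: reduction in yeast growth (OD615) / Times: 4 h cell pre-growth, 24 h exposure at 30 °C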

[2] = S. cerevisiae growth inhibition in restrictive medium, OD615, pilot screen, restrictive growth control, yeast lifespan reduction project (AID 706;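 active means growth inhibition above a set limit, 3 SD over mean compound inhibition, in both replicates, cut at about 43% in these data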;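 further: modified DeaD lifespan yeast strain shifted to restrictive glucose medium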); conditions: OD615, 48 h, at 10 µM, stronger effect = higher value
In short: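 System: Engineered S. cerevisiae DeaD strain | Buffer or medium: Glucose-based CSMM-D restrictive medium | Schedule: 4 h pre-incubation, 48 h exposure at 30 °C | Technique: Optical density at 615 nm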

[3] = doxorubicin toxicity protection in MRP-1 cells – H69AR cells, CellTiter-Glo, duplicate, MRP-1 activator project, pilot screen (AID 807;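 active means viability increase at or above a cutoff of the median across tested compounds plus 3 SD, cut at about 8.5% in these data, passing the limit was not always enough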;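 further: compound pretreatment 18-22 h then 72 h combined with doxorubicin; 0% = doxorubicin alone and 100% = vehicle without doxorubicin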); conditions: H69AR viability with doxorubicin, CellTiter-Glo luminescence; at 10 µM; stronger effect = higher value
[4] = viability of HCT116 without oncogenic beta-catenin – human colon tumor cells, pilot screen (AID 823;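 active means cell viability at or below a set limit in both duplicate runs, the limit being the all-compound median minus 4 SD, cut at about 23% in these data, passing the limit was not always enough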;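 further: 0% = wells killed by 20 µM Hyamine and 100% = untreated DMSO cell wells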); conditions: HCT116 beta-catenin knockout viability, CellTiter-Glo, 60 h; at 10 µM; stronger effect = lower value
[5] = viability of PTEN-null HCT116 cells – cell-based, HCT116 clonal line, CellTiter-Glo, pilot screen (AID 824;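 active means viability at or below 27.92% in each of two runs, the all-compound median minus 4 SD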;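 further: 0% = 20 µM Hyamine control and 100% = vehicle cell control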); conditions: HCT116 PTEN-deleted viability, 60 h, at 10 µM, stronger effect = lower value
[6] = RAM pathway blockade in budding yeast – dse1pr::URA3 reporter, 5-FOA selection, pilot screen (AID 869;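 active means inhibition over a set limit, the all-compound mean plus 3 SD, in both replicate runs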;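 further: 0% = DMSO wells with no growth and 100% = 10 µM 1-NA-PP1 with full growth; RAM network block rescues cells from 5-FOA so hits raise OD615 growth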); conditions: S. cerevisiae dse1pr::URA3 5-FOA growth, OD615, 2 d; at 10 µM; stronger effect = higher value; strain carries analog-sensitive mutant Cbk1 kinase
[7] = RAM signaling pathway blockade in yeast – S. cerevisiae, Pdr1DBD-CYC8 efflux-inhibited sensitized strain, primary screen (AID 1298);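 further: 0% = DMSO untreated cells without growth and 100% = 10 µM 1-NA-PP1 full growth; higher means more yeast growth rescued from 5-FOA killing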; conditions: S. cerevisiae cbk1-as DSE1-URA3 strain, 5-FOA growth OD615, 2 d; at 50 µM; stronger effect = higher value

O=C(COc1ccc(F)cc1)Nc1nccs1
inactive: growth inhibition [1] -3.23% | growth inhibition [2] 4.43% | viability increase [3] 2.32% | viability [4] 103% | viability [5] 90.2% | inhibition [6] 3.26% | RAM network inhibition [7] 5.34%

O=C(O)CC1C(=O)NCCN1CCCc1ccccc1 (configuration not stated)
inactive: growth inhibition [1] -11.4% | growth inhibition [2] -8.64% | viability increase [3] -0.23% | viability [4] 97.8% | viability [5] 97.9% | inhibition [6] 0.455% | RAM network inhibition [7] -1.48%

Cc1nn(C(=O)c2cccs2)c(N)c1-c1ccccc1
inactive: growth inhibition [1] 2.29% | growth inhibition [2] 5.9% | viability increase [3] 0.4% | viability [4] 84.4% | viability [5] 96% | inhibition [6] 0.035% | RAM network inhibition [7] 2.36%

COc1ccc(N2CCN(c3cc(C)c4ccc(O)cc4n3)CC2)cc1
inactive: growth inhibition [1] 3.12% | growth inhibition [2] 10.5% | viability increase [3] -2.1% | viability [4] 75.7% | viability [5] 79.8% | inhibition [6] 0.39% | RAM network inhibition [7] 6.62%

Cc1cc(N2CCN(C(=O)c3ccco3)CC2)n2nc(C)nc2n1
inactive: growth inhibition [1] -6.63% | growth inhibition [2] 5.6% | viability increase [3] -3.61% | viability [4] 95.5% | viability [5] 98.2% | inhibition [6] 0.95% | RAM network inhibition [7] -0.63%

CCOC(=O)C1=C(C)OC(N)=C(C#N)C1c1c(C)nn(-c2ccccc2)c1Cl (configuration not stated)
inactive: growth inhibition [1] -11.9% | growth inhibition [2] -20% | viability increase [3] -3.98% | viability [4] 102% | viability [5] 98.1% | inhibition [6] 3.71% | RAM network inhibition [7] 7.39%

CCN1C(=O)NC2C1N(S(C)(=O)=O)CCN2S(C)(=O)=O (configuration not stated)
inactive: growth inhibition [1] -1.72% | growth inhibition [2] 2.34% | viability increase [3] -0.57% | viability [4] 108% | viability [5] 92.1% | inhibition [6] 1.29% | RAM network inhibition [7] 4.02%

Cc1oc(C(C)(C)C)cc1C(=O)Nc1ccc(C(=O)O)cc1
inactive: growth inhibition [1] 6.25% | growth inhibition [2] -11.5% | viability increase [3] 2.02% | viability [4] 103% | viability [5] 91% | inhibition [6] 0.6% | RAM network inhibition [7] -1.87%

Cc1ccc(NC(=O)C2C3C=CC4(CN(Cc5cccnc5)C(=O)C24)O3)cc1 (configuration not stated)
inactive: growth inhibition [1] 5.17% | growth inhibition [2] -7.85% | viability increase [3] -1.21% | viability [4] 74.4% | viability [5] 97.3% | inhibition [6] 0.77% | RAM network inhibition [7] 2.87%

CCOC(=O)C1CCCN(C(=O)c2cc3c(=O)n(C)c4ccccc4c3n2C)C1 (configuration not stated)
inactive: growth inhibition [1] -1.98% | growth inhibition [2] 0.3% | viability increase [3] -3.5% | viability [4] 94.2% | viability [5] 92.7% | inhibition [6] 0.67% | RAM network inhibition [7] -0.46%

O=C(COC(=O)c1cnccn1)c1ccc(Br)cc1
inactive: growth inhibition [1] -9.27% | growth inhibition [2] -14.4% | viability increase [3] 0.41% | viability [4] 101% | viability [5] 96.7% | inhibition [6] 1.94% | RAM network inhibition [7] 2.72%

CNc1nc(SCC(=O)OC)nc(N2CCOCC2)n1
inactive: growth inhibition [1] -11.7% | growth inhibition [2] -14.8% | viability increase [3] -1.78% | viability [4] 93.9% | viability [5] 89.3% | inhibition [6] 1.14% | RAM network inhibition [7] 3.47%

COc1ccc(C(=O)Nc2c(N)nc(SCC(=O)N3CCCCCC3)[nH]c2=O)cc1OC
inactive: growth inhibition [1] -2.35% | growth inhibition [2] -3.33% | viability increase [3] -0.26% | viability [4] 96.8% | viability [5] 102% | inhibition [6] 1.97% | RAM network inhibition [7] 5.94%

COc1ccc(-c2nnc3ccc(SCC(=O)N4CCCCCC4)nn23)cc1OC
inactive: growth inhibition [1] 1.58% | growth inhibition [2] -3.42% | viability increase [3] -4.16% | viability [4] 103% | viability [5] 109% | inhibition [6] 0.615% | RAM network inhibition [7] 0.05%

O=C(COc1ccccc1)Nc1ccc(S(=O)(=O)N2CCCC2)cc1
inactive: growth inhibition [1] -12.9% | growth inhibition [2] -12.5% | viability increase [3] -1.84% | viability [4] 99.5% | viability [5] 88.7% | inhibition [6] 2.33% | RAM network inhibition [7] 2.76%

O=C(NCC1OCCc2ccccc21)c1ccco1 (configuration not stated)
inactive: growth inhibition [1] -13.7% | growth inhibition [2] -8.18% | viability increase [3] -3.72% | viability [4] 94.5% | viability [5] 96.5% | inhibition [6] 1.16% | RAM network inhibition [7] 6.11%

Cc1ccc(C(c2sc3nc(C)nn3c2O)N2CCN(CCO)CC2)cc1 (configuration not stated)
inactive: growth inhibition [1] -1.01% | growth inhibition [2] 7% | viability increase [3] -0.92% | viability [4] 97.8% | viability [5] 97.5% | inhibition [6] 1.54% | RAM network inhibition [7] 4.52%

COc1cccc(C2NC(=O)NC(O)(C(F)(F)F)C2C(=O)c2cccnc2)c1OC (configuration not stated)
inactive: growth inhibition [1] 2.02% | growth inhibition [2] -2.12% | viability increase [3] 0.64% | viability [4] 109% | viability [5] 98.9% | inhibition [6] 1.14% | RAM network inhibition [7] 0.92%

Cc1nnc(NC(=O)CSc2nc3c(c(=O)n2CCc2ccccc2)SC(C)C3)s1 (configuration not stated)
inactive: growth inhibition [1] -9.82% | growth inhibition [2] -15.6% | viability increase [3] 0.33% | viability [4] 101% | viability [5] 103% | inhibition [6] 3.13% | RAM network inhibition [7] 6.06%

CC1(C)Cc2c(C#N)c(NCCCO)nc(-c3ccccc3)c2CO1
inactive: growth inhibition [1] -7.54% | growth inhibition [2] -20.9% | viability increase [3] -4.65% | viability [4] 88% | viability [5] 85.3% | inhibition [6] 0.25% | RAM network inhibition [7] -0.94%

CCCCc1ccc(Nc2ncnc3nc[nH]c23)cc1
inactive: growth inhibition [1] -6.71% | growth inhibition [2] 22.7% | viability increase [3] 2.8% | viability [4] 106% | viability [5] 94% | inhibition [6] -0.1% | RAM network inhibition [7] 1.66%

CCOCCn1c(SCc2ccccc2)nc2c1c(=O)[nH]c(=O)n2C
inactive: growth inhibition [1] -16.6% | growth inhibition [2] -27.6% | viability increase [3] -1.41% | viability [4] 104% | viability [5] 96.7% | inhibition [6] 0.205% | RAM network inhibition [7] 7.51%

COc1cccc(OCC(=O)N(Cc2nc(-c3ccc(Cl)cc3)no2)C(C)C)c1
inactive: growth inhibition [1] -4.67% | growth inhibition [2] -2.81% | viability increase [3] 2.88% | viability [4] 91% | viability [5] 89.7% | inhibition [6] 3.32% | RAM network inhibition [7] 3.59%

Cc1ccc(C)c(C(=O)N(Cc2nc(-c3ccc(Cl)cc3)no2)C(C)C)c1
inactive: growth inhibition [1] -8.99% | growth inhibition [2] -16.6% | viability increase [3] -0.54% | viability [4] 56.5% | viability [5] 62.6% | inhibition [6] 1.21% | RAM network inhibition [7] 4.04%

Cc1cc2cc(CNC(=O)c3ccc(S(=O)(=O)N4CCCCC4)cc3)ccc2n1C
inactive: growth inhibition [1] 14.5% | growth inhibition [2] 11.4% | viability increase [3] -0.91% | viability [4] 97.4% | viability [5] 94.2% | inhibition [6] 1.04% | RAM network inhibition [7] 3.71%

c1ccc(CSc2nnc(-c3ccco3)n2Cc2ccco2)cc1
inactive: growth inhibition [1] -5.04% | growth inhibition [2] 0.405% | viability increase [3] -3.83% | viability [4] 88.6% | viability [5] 87.4% | inhibition [6] 1.85% | RAM network inhibition [7] 3.53%

Cc1ccc(C(=O)COC(=O)c2cnccn2)cc1
inactive: growth inhibition [1] -15.1% | growth inhibition [2] -10.8% | viability increase [3] -1.61% | viability [4] 104% | viability [5] 97.8% | inhibition [6] 2.19% | RAM network inhibition [7] 1.61%

Cc1noc(C)c1CSCC(=O)OCC(=O)NC1CCCCC1
inactive: growth inhibition [1] -9% | growth inhibition [2] 2.07% | viability increase [3] 0.39% | viability [4] 97.1% | viability [5] 99.3% | inhibition [6] 0.26% | RAM network inhibition [7] 2.57%

COCCN1Cc2cccc(C(=O)NCc3cccnc3)c2C1=O
inactive: growth inhibition [1] 3.25% | growth inhibition [2] 10.2% | viability increase [3] 0.03% | viability [4] 111% | viability [5] 101% | inhibition [6] 3.75% | RAM network inhibition [7] 0.51%

Cc1ccccc1Cn1c(=O)[nH]c2ccccc21
inactive: growth inhibition [1] -1.87% | growth inhibition [2] 4.58% | viability increase [3] 0.06% | viability [4] 96.5% | viability [5] 88.5% | inhibition [6] 1.9% | RAM network inhibition [7] 4.55%

CCC(C)NC(=O)C1CCC(=O)N(c2ccc3c(c2)OCO3)C1c1ccc(OC)cc1 (configuration not stated)
inactive: growth inhibition [1] 0.49% | growth inhibition [2] -0.06% | viability increase [3] -1.78% | viability [4] 103% | viability [5] 100% | inhibition [6] 1.02% | RAM network inhibition [7] 4.2%

CCOc1ccc2ccccc2c1C(=O)Nc1cc(=O)n(C)c(=O)n1C
inactive: growth inhibition [1] -8.05% | growth inhibition [2] -21.5% | viability increase [3] 0.11% | viability [4] 107% | viability [5] 94.4% | inhibition [6] 1.17% | RAM network inhibition [7] -1.04%

CCc1nc(N(CC)CC)c2oc3ccccc3c2n1
inactive: growth inhibition [1] -2.86% | growth inhibition [2] -35.2% | viability increase [3] -4.87% | viability [4] 75.5% | viability [5] 71% | inhibition [6] -0.16% | RAM network inhibition [7] 1.04%

Cc1ccc(S(=O)(=O)N2CCCC(C(=O)N(Cc3cccs3)C3CC3)C2)cc1 (configuration not stated)
inactive: growth inhibition [1] -7.06% | growth inhibition [2] -14.9% | viability increase [3] -0.66% | viability [4] 61.3% | viability [5] 71.5% | inhibition [6] 0.39% | RAM network inhibition [7] 7.4%

Cc1c(N=Cc2ccco2)c(=O)n(-c2ccccc2)n1C
inactive: growth inhibition [1] -11.1% | growth inhibition [2] -8.96% | viability increase [3] -1.15% | viability [4] 93.8% | viability [5] 96.7% | inhibition [6] 1.39% | RAM network inhibition [7] 0.89%

COc1cc(C(c2sc3nc(C)nn3c2O)N2CC(C)OC(C)C2)cc(OC)c1OC (configuration not stated)
inactive: growth inhibition [1] -0.68% | growth inhibition [2] -4.15% | viability increase [3] -2.37% | viability [4] 93.6% | viability [5] 90.1% | inhibition [6] 0.73% | RAM network inhibition [7] 2.94%

Source: PubChem BioAssay
